ChEMBL document CHEMBL4145613, “Succinimide-Based Conjugates Improve IsoDGR Cyclopeptide Affinity to αvβ3 without Promoting Integrin Allosteric Activation” (J Med Chem, 2018)
The source made the active and inactive calls. The rule behind the calls is not given here. Numbered stars: 1 amine (or outer) side, 2 acyl side, 3 side chain; on linkers, the order of the positions; unused ones are H or OH. Bridge positions count the residues as written; N and C are the ends. Square brackets hold non-standard residues; d marks the D form. Peptide text beside a SMILES is read from it. * marks the point of attachment. X2 = O=C(O)CN1CCN(CC(=O)O)CCN(CC(=O)NCCN2C(=O)CC(*)C2=O)CC1; X1 = NC(=O)[C@H]1CC[C@H](CN2C(=O)CC(*)C2=O)CC1; Succinimide(1-Et,3-yl) = CCN1C(=O)CC(*)C1=O; βAsp = O=C(O)[C@H](CC(=O)[*:2])N[*:1]

What was measured:
Integrin alpha-V/beta-3 [1] = molecular target: T1, Integrin alpha-V/beta-3 (Homo sapiens, UniProt P05106+P06756); assay: Allosteric activation of integrin alphaVbeta3 receptor in human MSR3 […] assessed as increase in anti-beta3 LIBS integrin antibody AP5 binding at 500 uM incubated for 90 mins by flow cytometry; type: cell-based; conditions: 1.5 h
Integrin alpha-V/beta-3 [2] = molecular target: T1, Integrin alpha-V/beta-3; assay: Allosteric activation of integrin alphaVbeta3 receptor in human MSR3 […] assessed as increase in anti-beta3 LIBS integrin antibody AP5 binding at 5 uM incubated for 90 mins by flow cytometry; type: cell-based; conditions: 1.5 h
Integrin alpha-V/beta-3 [3] = molecular target: T1, Integrin alpha-V/beta-3; assay: Binding affinity to human integrin alphaVbeta3 receptor using acetyl-CisoDGRCGVRSSSRTPSDKY-bio probe and streptavidin-peroxidase conjugate incubated for 3 hrs by competitive binding assay; type: protein-complex assay
Method in brief: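 Ki reported with its standard error from several independent experiments, each run in duplicate. Groups were compared by one-way ANOVA with Dunnett's post-test.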

Integrin alpha-V/beta-3 [4] = molecular target: T1, Integrin alpha-V/beta-3; assay: Allosteric activation of integrin alphaVbeta3 receptor in human MSR3 […] assessed as increase in monoclonal antibody LM609 binding at 500 uM incubated for 90 mins by flow cytometry; type: cell-based; conditions: 1.5 h
Integrin alpha-V/beta-3 [5] = molecular target: T1, Integrin alpha-V/beta-3; assay: Binding affinity to integrin alphaVbeta3 receptor in human MSR3 cell membranes incubated for 2 hrs by Tr-NOESY NMR spectroscopy
Integrin alpha-V/beta-3 [6] = molecular target: T1, Integrin alpha-V/beta-3; assay: Binding affinity to integrin alphaVbeta3 receptor in human MSR3 cell membranes assessed as change in STD spectra incubated for 2 hrs by NMR spectroscopy relative to untreated control
Method in brief: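 Saturation transfer difference NMR used ligand at 1 mM with native membranes prepared from MSR3 melanoma cells (75-125 x10^6 cells). These cells express high αvβ3, as checked by FACS. Ligand protons nearest the receptor were identified from transferred saturation.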

Integrin alpha-V/beta-3 [7] = molecular target: T1, Integrin alpha-V/beta-3; assay: Binding affinity to integrin alphaVbeta3 receptor in EDTA pre-treated human MSR3 cell membranes incubated for 2 hrs by Tr-NOESY NMR spectroscopy
Method in brief: (§1)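 Ligand (1 mM) NMR-observed with native membranes prepared from human melanoma MSR3 cells (75-125 x10^6 cells), whose high αvβ3 expression was confirmed by FACS. Line 1 used saturation transfer difference (STD) to map the ligand protons closest to the receptor. Line 2 used transferred NOE, comparing NOEs with and without membranes.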

Integrin alpha-V/beta-3 [8] = molecular target: T1, Integrin alpha-V/beta-3; assay: Binding affinity to integrin alphaVbeta3 receptor in EDTA pre-treated human MSR3 cell membranes incubated for 2 hrs by NMR spectroscopy; method in brief: as §1

Row | Compound | Activity (Integrin alpha-V/beta-3 [1]) | Ki (Integrin alpha-V/beta-3 [3]) | further results
1 | N=C(N)NCCC[C@@H]1NC(=O)CNC(=O)C[C@@H](C(=O)O)NC(=O)CNC(=O)[C@H](CS)NC(c2ccccc2)C(=O)NC1=O (stereo not given in full) | Not Active | – | –
2 | N=C(N)NCCC[C@@H]1NC(=O)CNC(=O)C[C@@H](C(=O)O)NC(=O)CNC(=O)[C@H](CSC2CC(=O)N(CCNC(=O)CN3CCN(CC(=O)O)CCN(CC(=O)O)CC3)C2=O)NC(=O)CNC1=O (stereo not given in full) (GRGC(X2)GD-OH; lactam N-6) | Not Active | 21.6 nM | Activity (Integrin alpha-V/beta-3 [2]): Not Active
3 | N=C(N)NCCC[C@@H]1NC(=O)CNC(=O)C[C@@H](C(=O)O)NC(=O)[C@@H](N)CSSC[C@@H](C(=O)O)NC1=O (H-C[βAsp]GRC-OH; disulfide 1-5) | Not Active | – | –
4 | N=C(N)NCCC[C@@H]1NC(=O)CNC(=O)C[C@@H](C(=O)O)NC(=O)[C@H](CS)NC(=O)CNC1=O (GRGCD-OH; lactam N-5) | Not Active | – | –
5 | N=C(N)NCCC[C@@H]1NC(=O)CNC(=O)C[C@@H](C(=O)O)NC(=O)[C@H](CS)NC(=O)CNC(=O)CNC1=O (GRGGCD-OH; lactam N-6) | Not Active | – | –
6 | N=C(N)NCCC[C@@H]1NC(=O)CNC(=O)C[C@@H](C(=O)O)NC(=O)[C@H](CS)NCC(=O)NC(=O)C(c2ccccc2)NC1=O (stereo not given in full) | Not Active | – | –
7 | N=C(N)NCCC[C@@H]1NC(=O)CNC(=O)C[C@@H](C(=O)O)NC(=O)CNC(=O)[C@H](CS)NC(=O)CNC1=O (GRGCGD-OH; lactam N-6) | Not Active | – | Activity (Integrin alpha-V/beta-3 [4]): Not Active
8 | N=C(N)NCCC[C@@H]1NC(=O)CNC(=O)[C@H](CC(=O)O)NC(=O)[C@@H](N)CSSC[C@@H](C(=O)O)NC1=O (H-CDGRC-OH; disulfide 1-5) | – | – | Activity (Integrin alpha-V/beta-3 [5]): inactive; Activity (Integrin alpha-V/beta-3 [6]): inactive
9 | N=C(N)NCCC[C@@H]1NC(=O)[C@H](CS)NC(=O)[C@@H](Cc2ccccc2)NC(=O)[C@H](CC(=O)O)NC(=O)CNC1=O (cyclo(RGD[dF]C)) | – | 6.3 nM | –
10 | N=C(N)NCCC[C@@H]1NC(=O)CNC(=O)C[C@@H](C(=O)O)NC(=O)CNC(=O)[C@H](CSC2CC(=O)N(C[C@H]3CC[C@H](C(N)=O)CC3)C2=O)NC(=O)CNC1=O (stereo not given in full) (GRGC(X1)GD-OH; lactam N-6) | Not Active | 19.9 nM | Activity (Integrin alpha-V/beta-3 [2]): Not Active; Activity (Integrin alpha-V/beta-3 [5]): > 50%; Activity (Integrin alpha-V/beta-3 [6]): > 50%; Activity (Integrin alpha-V/beta-3 [7]): inactive; Activity (Integrin alpha-V/beta-3 [8]): inactive
11 | CCN1C(=O)CC(SC[C@@H]2NC(=O)CNC(=O)[C@H](CCCNC(=N)N)NC(=O)CNC(=O)C[C@@H](C(=O)O)NC(=O)CNC2=O)C1=O (stereo not given in full) (GRGC(Succinimide(1-Et,3-yl))GD-OH; lactam N-6) | Not Active | 26.5 nM | Activity (Integrin alpha-V/beta-3 [2]): Not Active; Activity (Integrin alpha-V/beta-3 [5]): > 50%; Activity (Integrin alpha-V/beta-3 [6]): > 50%
